From ChEMBL document CHEMBL1122008, “Lipophilic 5'-(alkyl phosphate) esters of 1-beta-D-arabinofuranosylcytosine and its N4-acyl and 2,2'-anhydro-3'-O-acyl derivatives as potential prodrugs” (1982)

Tests used:
Format in all cases: functional
L1210 = assay: Growth inhibition of cultured L1210 mouse leukemia cells was determined; conditions: read-out: ID50 (the source's name)
Procedure, shortened: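 L1210 mouse leukemia cells in suspension in Eagle's MEM with 15% whole (non-dialyzed, non-heat-inactivated) fetal calf serum, antibiotics and 0.05 mM 2-mercaptoethanol, 37 °C, 5% CO2. Drugs in pH 7.4 phosphate buffer or Me2SO, generally 10^-7 to 10^-3 M. Coulter cell counts at 48 h; ID50 relative to untreated controls from dose–response curves, triplicate.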

Mus musculus [1] = assay: Antitumor activity against L1210 leukemia in mice (Average weight per mouse on day 1.) at the dose of 160 mg/kg
Procedure, shortened: (§1)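 Male B6D2F1J mice (5–9 per group) received 10^5 L1210 cells i.p. on day 0 and drug from day 1, given qd×5 or q4d(2,6). Vehicles were sterile water, 0.05 M potassium phosphate pH 7.4, or 0.4% Tween 80/0.5% CMC/0.9% benzyl alcohol/0.9% saline. Read-out is average body weight per mouse (g) on day 1.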

Mus musculus [2] = assay: Antitumor activity against L1210 leukemia in mice (Average weight per mouse on day 1.) at the dose of 320 mg/kg; procedure, shortened: as §1
Mus musculus [3] = assay: Antitumor activity against L1210 leukemia in mice (Average weight per mouse on day 1.) at the dose of 640 mg/kg; procedure, shortened: as §1
Mus musculus [4] = assay: Antitumor activity against L1210 leukemia in mice (Average weight per mouse on day 1.) at the dose of 80 mg/kg; procedure, shortened: as §1
Mus musculus [5] = assay: Antitumor activity against L1210/ara-C leukemia in mice (Average weight per mouse on day 1.) at the dose of 160 mg/kg
Procedure, shortened: (§2)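 Male B6D2F1J mice, groups of 5–9, inoculated ip with 10^5 L1210/ara-C cells on day 0. Dosing began day 1 on a qd×5 or q4d(2,6) schedule. Ara-C was given in sterile water, the n-butyl phosphate ester in 0.05 M pH 7.4 potassium phosphate buffer, and others as suspensions in 0.4% Tween 80/0.5% CMC/0.9% benzyl alcohol/0.9% saline. Mice were weighed on days 1 and 7; 7-day change given in g and %.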

Mus musculus [6] = assay: Antitumor activity against L1210/ara-C leukemia in mice (Average weight per mouse on day 1.) at the dose of 640 mg/kg; procedure, shortened: as §2
Mus musculus [7] = assay: Antitumor activity against L1210/ara-C leukemia in mice (Average weight per mouse on day 1.) at the dose of 80 mg/kg; procedure, shortened: as §2
Mus musculus [8] = assay: Antitumor activity against L1210 leukemia in mice (Percent increase in life span.) at the dose of 160 mg/kg
Procedure, shortened: (§3)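 Male B6D2F1J mice, groups of 5–9, inoculated ip with 10^5 L1210 cells on day 0. Dosing starts day 1 on a qd×5 or q4d(2,6) schedule. Vehicles are sterile water, pH 7.4 0.05 M potassium phosphate buffer, or 0.4% Tween 80/0.5% CMC/0.9% benzyl alcohol/0.9% saline. %ILS = (T/C − 1)×100 from median survival. Weights taken days 1 and 7.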

Mus musculus [9] = assay: Antitumor activity against L1210 leukemia in mice (Percent increase in life span.) at the dose of 320 mg/kg; procedure, shortened: as §3
Mus musculus [10] = assay: Antitumor activity against L1210 leukemia in mice (Percent increase in life span.) at the dose of 640 mg/kg; procedure, shortened: as §3
Mus musculus [11] = assay: Antitumor activity against L1210 leukemia in mice (Percent increase in life span.) at the dose of 80 mg/kg; conditions: L1210, dose 80 mg/kg; procedure, shortened: as §3
Mus musculus [12] = assay: Antitumor activity against L1210/ara-C leukemia in mice (Percent increase in life span.) at the dose of 160 mg/kg
Procedure, shortened: (§4)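 Same protocol as the L1210 assay, but with 10^5 kinase-deficient L1210/ara-C cells inoculated ip into male B6D2F1J mice (groups of 5–9) on day 0. Treatment begins day 1, qd×5 or q4d(2,6). %ILS = (T/C − 1)×100 using median survival times of treated and control groups. Body weight recorded days 1 and 7.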

Mus musculus [13] = assay: Antitumor activity against L1210 leukemia in mice (Average 7-day weight change (%)) at the dose of 160 mg/kg
Procedure, shortened: (§5)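 Male B6D2F1J mice, groups of five to nine, inoculated ip with 10^5 L1210 cells on day 0. Drug treatment started day 1 on qd×5 or q4d(2,6) schedule. Vehicles: ara-C in sterile water; the n-butyl phosphate ester in 0.05 M pH 7.4 potassium phosphate buffer; others as suspensions in 0.4% Tween 80/0.5% low-density CMC/0.9% benzyl alcohol/0.9% saline. Mice weighed days 1 and 7; 7-day weight change given as g/mouse and %.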

Mus musculus [14] = assay: Antitumor activity against L1210 leukemia in mice (Average 7-day weight change (%)) at the dose of 320 mg/kg; procedure, shortened: as §5
Mus musculus [15] = assay: Antitumor activity against L1210/ara-C leukemia in mice (Percent increase in life span.) at the dose of 320 mg/kg; procedure, shortened: as §4
Mus musculus [16] = assay: Antitumor activity against L1210/ara-C leukemia in mice (Percent increase in life span.) at the dose of 640 mg/kg; procedure, shortened: as §4
Mus musculus [17] = assay: Antitumor activity against L1210/ara-C leukemia in mice (Percent increase in life span.) at the dose of 80 mg/kg; procedure, shortened: as §4
Mus musculus [18] = assay: Antitumor activity against L1210 leukemia in mice (Average 7-day weight change) at the dose of 160 mg/kg; procedure, shortened: as §5
Mus musculus [19] = assay: Antitumor activity against L1210 leukemia in mice (Average 7-day weight change) at the dose of 320 mg/kg; procedure, shortened: as §5
Mus musculus [20] = assay: Antitumor activity against L1210 leukemia in mice (Average 7-day weight change (%)) at the dose of 640 mg/kg; procedure, shortened: as §5
Mus musculus [21] = assay: Antitumor activity against L1210 leukemia in mice (Average 7-day weight change (%)) at the dose of 80 mg/kg; procedure, shortened: as §5
Mus musculus [22] = assay: Antitumor activity against L1210/ara-C leukemia in mice (Average 7-day weight change) at the dose of 160 mg/kg
Procedure, shortened: (§6)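 Male B6D2F1J mice (5–9 per group) were given 10^5 L1210/ara-C cells i.p. on day 0, with treatment from day 1 on qd×5 or q4d(2,6). Vehicles were sterile water, pH 7.4 0.05 M phosphate buffer, or a Tween 80/CMC/benzyl alcohol saline suspension. Weights were taken on days 1 and 7; change is expressed in g/mouse and as a percentage.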

Mus musculus [23] = assay: Antitumor activity against L1210/ara-C leukemia in mice (Average 7-day weight change) at the dose of 320 mg/kg; procedure, shortened: as §6
Mus musculus [24] = assay: Antitumor activity against L1210/ara-C leukemia in mice (Average 7-day weight change) at the dose of 640 mg/kg; procedure, shortened: as §2
Mus musculus [25] = assay: Antitumor activity against L1210/ara-C leukemia in mice (Average 7-day weight change) at the dose of 80 mg/kg; procedure, shortened: as §2
Mus musculus [26] = assay: Antitumor activity against L1210 leukemia in mice (Average 7-day weight change) at the dose of 640 mg/kg
Procedure, shortened: (§7)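 Male B6D2F1J mice in groups of five to nine were inoculated i.p. with 10^5 L1210 cells on day 0. Dosing began on day 1 on a qd×5 or q4d(2,6) schedule. The vehicle was sterile water, pH 7.4 0.05 M potassium phosphate buffer, or a saline suspension with 0.4% Tween 80, 0.5% CMC and 0.9% benzyl alcohol. Mice were weighed on days 1 and 7; read-out is average weight change per mouse.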

Mus musculus [27] = assay: Antitumor activity against L1210 leukemia in mice (Average 7-day weight change) at the dose of 80 mg/kg; procedure, shortened: as §7
Mus musculus [28] = assay: Antitumor activity against L1210/ara-C leukemia in mice (Average 7-day weight change (%)) at the dose of 160 mg/kg; procedure, shortened: as §6
Mus musculus [29] = assay: Antitumor activity against L1210/ara-C leukemia in mice (Average 7-day weight change (%)) at the dose of 320 mg/kg; procedure, shortened: as §6
Mus musculus [30] = assay: Antitumor activity against L1210/ara-C leukemia in mice (Average 7-day weight change (%)) at the dose of 640 mg/kg; procedure, shortened: as §6
Mus musculus [31] = assay: Antitumor activity against L1210/ara-C leukemia in mice (Average 7-day weight change (%)) at the dose of 80 mg/kg; procedure, shortened: as §6
B16 = assay: Growth inhibition of B16 mouse melanoma cells in culture was determined; conditions: read-out: ID50 (the source's name)
Procedure, shortened: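 B16 mouse melanoma monolayers in McCoy's 5A with 10% whole fetal calf serum, streptomycin and penicillin, 37 °C, 5% CO2. Drugs were dissolved in 0.05 M pH 7.4 potassium phosphate buffer or Me2SO and dosed at regularly spaced concentrations, generally 10^-7 to 10^-3 M. Cells were counted after 48 h; ID50 versus untreated controls was read from dose–response curves, triplicate.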

CCCCOP(=O)(O)OC[C@H]1O[C@@H](n2ccc(N)nc2=O)[C@@H](O)[C@@H]1O
IC50 (L1210): 7.5 µM
Average weight (Mus musculus [1]): 23.6 g mouse-1
Average weight (Mus musculus [2]): 22.4 g mouse-1
Average weight (Mus musculus [3]): 22.8 g mouse-1
Average weight (Mus musculus [4]): 22 g mouse-1
Average weight (Mus musculus [5]): 22.2 g mouse-1
Average weight (Mus musculus [6]): 22.6 g mouse-1
Average weight (Mus musculus [7]): 23.4 g mouse-1
ILS at 160 mg/kg (Mus musculus [8]): 50%
ILS at 320 mg/kg (Mus musculus [9]): 87%
ILS at 640 mg/kg (Mus musculus [10]): 87%
ILS at 80 mg/kg (Mus musculus [11]): 37%
ILS at 160 mg/kg (Mus musculus [12]): 0%
Weight change (Mus musculus [13]): 4%
Weight change (Mus musculus [14]): 3%
ILS at 320 mg/kg (Mus musculus [15]): 0%
ILS at 640 mg/kg (Mus musculus [16]): -13%
ILS at 80 mg/kg (Mus musculus [17]): 0%
Weight change (Mus musculus [18]): 1 g mouse-1
Weight change (Mus musculus [19]): 0.6 g mouse-1
Weight change (Mus musculus [20]): 1%
Weight change (Mus musculus [21]): 10%
Weight change (Mus musculus [22]): 3.6 g mouse-1
Weight change (Mus musculus [23]): 1 g mouse-1
Weight change (Mus musculus [24]): 0.2 g mouse-1
Weight change (Mus musculus [25]): 3 g mouse-1
Weight change (Mus musculus [26]): 0.2 g mouse-1
Weight change (Mus musculus [27]): 2.6 g mouse-1
Weight change (Mus musculus [28]): 16%
Weight change (Mus musculus [29]): 5%
Weight change (Mus musculus [30]): 0%
Weight change (Mus musculus [31]): 13%
IC50 (B16): 130 µM
